Our source for the IC50 values is ChEMBL document CHEMBL1764949, “Microbial transformation of (+)-nootkatone and the antiproliferative activity of its metabolites” (2011).

Molecules are shown by their SMILES. ≈ marks a conversion by molar mass, not a printed value.

Assay [1] relates to A549. Kind of assay: Antiproliferative activity against human A549 cells by […]. The format is functional. Conditions: read-out: ID50 (the source's name). The essentials: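 A549 human lung adenocarcinoma cells grown at 37 °C, 5% CO₂ in RPMI 1640+Opti-MEM (1:1) with 5% FBS, 2 mM glutamine, penicillin/streptomycin. Plated 10⁴ cells/well 24 h before dosing. Exposed 72 h to 0.1–100 µg/ml, ethanol vehicle. Cold 50% TCA fixation at 4 °C for 1 h, 0.4% SRB stain, OD 540 nm. ID₅₀ per experiment, mean ± SD. Triplicates, 3–5 experiments.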

Assay [2] deals with HL-60. Kind of assay: Antiproliferative activity against human HL60 cells by MTT assay. The format is functional. Conditions: read-out: ID50 (the source's name). In a few lines: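 HL-60 promyelocytic leukemia cells in suspension in RPMI 1640 with 10% FBS, 2 mM glutamine, 1 mM pyruvate, glucose, antibiotics, 37 °C, 5% CO₂. Plated 10⁴ cells/well 24 h before dosing. Exposed 72 h to 0.1–100 µg/ml, ethanol vehicle. MTT (5 mg/ml stock) added for the last 3–4 h. SDS/DMF lysis for 24 h, OD 570 nm. ID₅₀ mean ± SD. Triplicates, 3–5 experiments.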

With `C[C@@H]1CC(=O)C=C2CC[C@@H]([C@@]3(C)CO3)C[C@]21C`, the IC50 in assay [1] came out at 167 µg/mL (≈ 713 µM); in assay [2], 27.6 µg/mL (≈ 118 µM).

Consider `C=C(C)[C@@H]1C[C@@H](O)C2=CC(=O)C[C@@H](C)[C@]2(C)C1`, for which the IC50 was found to be 62.7 µg/mL (≈ 268 µM) in assay [1] and 25.7 µg/mL (≈ 110 µM) in assay [2].

For `C[C@@H]1CC(=O)C=C2[C@H](O)C[C@H]([C@@]3(C)CO3)C[C@]21C`, the IC50 in assay [1] came to 289 µg/mL (≈ 1150 µM); in assay [2], 345 µg/mL (≈ 1380 µM).

For `C[C@@H]1CC(=O)C=C2CC[C@@H](C(C)(O)CO)C[C@]21C` (some centres undefined), the IC50 in assay [1] came out at 325 µg/mL (≈ 1290 µM); in assay [2] it was 284 µg/mL (≈ 1130 µM).

As to `C=C(C)[C@@H]1CCC2=CC(=O)C[C@@H](C)[C@]2(C)C1` [NOOTKATONE], the IC50 in assay [1] was found to be 58.4 µg/mL (≈ 267 µM); in assay [2] it was 4.27 µg/mL (≈ 19.6 µM).

For the compound `C=C(CO)[C@@H]1CCC2=CC(=O)C[C@@H](C)[C@]2(C)C1`, the IC50 in assay [1] worked out at 36 µg/mL (≈ 154 µM); in assay [2] it was 4.4 µg/mL (≈ 18.8 µM).

Consider `C[C@@H]1CC(=O)C=C2CC[C@](O)(C(C)(O)CO)C[C@]21C` (some centres undefined), for which the IC50 turned out to be 290 µg/mL (≈ 1080 µM) in assay [1] and 25.8 µg/mL (≈ 96.1 µM) in assay [2].
